Bioassay records: PubChem, The Scripps Research Institute Molecular Screening Center
HTRA1 inhibitor = HTRA1 (human) protease inhibition | recombinant HTRA1, FP-rhodamine activity-based probe, fluorescence polarization | inhibition, % at 5.96 µM | hit rate 0.5% among 340,000; in the data active = inhibition above about 36%;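 note: 0% = enzyme with DMSO and 100% = wells lacking enzyme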
PAFAH1B2 FP inh = blocks human PAF acetylhydrolase 1b catalytic subunit 2; recombinant PAFAH1B2, FP-rhodamine activity probe, fluorescence polarization; inhibition, % at 3.39 µM; hit rate 1.2% among 340,000; AID 492953;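 active = inhibition above the mean of all tested compounds plus 3 SD, cut at about 24% in these data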;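 note: 0% = enzyme with DMSO and 100% = wells lacking PAFAH1B2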
ABHD4 inh = inhibitors of mouse ABHD4 | purified mABHD4, FP-Rh probe fluorescence polarization | inhibition, % at 8.92 µM | hit rate 0.54% among 370,000 | AID 720543;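 active = inhibition exceeding the mean over every tested compound plus 3 SD, cut at about 30% in these data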;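 note: 0% = plate median of compound wells and 100% = S159A mutant with DMSO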
Target sequence (Q8VD66 whole entry, looked up): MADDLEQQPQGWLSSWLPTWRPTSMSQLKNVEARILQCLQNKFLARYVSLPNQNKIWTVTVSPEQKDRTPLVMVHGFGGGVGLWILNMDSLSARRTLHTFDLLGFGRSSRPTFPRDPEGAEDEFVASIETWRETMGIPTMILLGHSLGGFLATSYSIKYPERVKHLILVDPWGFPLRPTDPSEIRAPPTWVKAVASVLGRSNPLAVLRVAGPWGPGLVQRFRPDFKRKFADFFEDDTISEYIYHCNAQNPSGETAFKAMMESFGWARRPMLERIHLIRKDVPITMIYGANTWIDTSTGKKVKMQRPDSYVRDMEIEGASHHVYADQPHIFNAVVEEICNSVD
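Assay system: Wild-type mouse ABHD4 protein | Medium: HEPES pH 7.0 buffer, 150 mM NaCl, 0.01% Pluronic F-127 | Incubation: Enzyme–compound pre-incubation 45 min, then probe 60 min, both 25 °C | Technique: Fluorescence polarization with parallel and perpendicular emission, 525/598 nm | Evaluation: % inhibition of FP-Rh probe binding versus controls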
PAFAH2 FP inh = PAFAH2 (human) inhibition. hit rate 0.99% among 340,000. Q99487. inhibition, % at 3.39 µM. recombinant PAFAH2, FP-rhodamine activity probe, fluorescence polarization;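 active = inhibition above the mean over all tested compounds plus 3 SD, cut at about 30% in these data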;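 note: inhibitors block probe labeling of enzyme so polarization drops; 0% = enzyme with DMSO and 100% = wells lacking PAFAH2 protein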
PAFAH1B3 FP inh = inhibitors of human PAFAH1B3; Q15102; recombinant PAFAH1B3, FP-rhodamine probe, fluorescence polarization; inhibition, % at 3.39 µM; hit rate 0.28% among 340,000;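 active = inhibition above the screen-wide average of all tested compounds plus 3 SD, cut at about 25% in these data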;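 note: 0% = enzyme with DMSO only and 100% = wells lacking PAFAH1B3 protein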
Target sequence (Q15102 whole entry, looked up): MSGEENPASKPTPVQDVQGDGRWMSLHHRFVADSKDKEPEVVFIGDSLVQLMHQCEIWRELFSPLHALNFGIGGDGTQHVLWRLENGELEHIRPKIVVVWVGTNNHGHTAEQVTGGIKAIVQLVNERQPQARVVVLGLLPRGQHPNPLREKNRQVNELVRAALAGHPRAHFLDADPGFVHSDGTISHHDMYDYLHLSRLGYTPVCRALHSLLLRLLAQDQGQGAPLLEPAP
pPAFAH inh = inhibitors of human plasma PAF acetylhydrolase (pPAFAH). AID 463082. inhibition, % at 3.39 µM. hit rate 1.5% among 330,000. Q13093. recombinant pPAFAH, FP-rhodamine probe fluorescence polarization;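 active = inhibition above the mean inhibition across the screen plus 3 SD, cut at about 25% in these data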;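 note: inhibitors block binding of the rhodamine activity-based probe so polarization drops; 0% = enzyme with DMSO and 100% = wells lacking pPAFAH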
Active calls of the source: *; / = not tested or not shown. Rows were chosen to be rich in hits. Some 2.8% of all compounds tested hit in one or more screens of this group.

SMILES	HTRA1 inhibitor	PAFAH1B2 FP inh	ABHD4 inh	PAFAH2 FP inh	PAFAH1B3 FP inh	pPAFAH inh
O=C1Nc2ccccc2C1=Nc1ccc(S(=O)(=O)Nc2nccs2)cc1	7	6	42*	14	8	8
COc1ccc(OC)c(CN2C(=O)c3ccnn3CC2(C)c2nnnn2C2CCCC2)c1 (configuration not stated)	/	/	4	/	/	/
Cc1ccc(SCC(=O)Nc2cccc(C)c2)cc1	-8	29*	-10	-1	11	4
O=C(N/N=C/c1ccc(-c2ccccc2C(=O)O)o1)c1cccs1	2	3	16	4	0	28*
Nc1c(C(=O)NCc2ccccc2)sc2nc(N3CCOCC3)c3c(c12)CCCC3	-48	4	7	6	-9	27*
C=CCN1C(=O)[C@@H](CC(=O)NCCc2ccccc2OC)[C@]2(C(=O)OCC)CCCCC/C=C/12	/	/	-1	/	/	/
O=C(COC(=O)c1ccc(F)c(S(=O)(=O)N2CCOCC2)c1)NCCc1ccccc1	4	0	-4	-1	1	7
CNC(=O)CCc1nc(-c2ccc(C(C)C)cc2)no1	/	/	3	/	/	/
C[C@@H]1ON(C)[C@H]2C[C@H]3c4cc(N5CCCCC5)ccc4CCN3C[C@@H]12	/	/	-2	/	/	/
O=C(c1cc2n(n1)C(C(F)(F)F)CC(c1ccco1)N2)N1CCN(c2ccccn2)CC1 (configuration not stated)	-5	0	5	-6	9	9
CCc1ccccc1NC(=O)CSc1ccsc1[N+](=O)[O-]	5	1	14	7	2	25*
O=C1CSC(c2ccc(Cl)cc2)N1c1cccnc1 (configuration not stated)	10	25*	-1	7	5	0
COc1ccc(C(=O)C2(C(=O)NC3CCCC3)CC(c3ccccc3C(F)(F)F)=NO2)cc1 (configuration not stated)	/	/	5	/	/	/
CCOc1ccc(/C=C2\CCCc3c2nc2ccccc2c3C(=O)O)cc1OC	14	6	/	19	28*	16
O=C(CC(c1ccccc1)(c1ccccc1)c1ccccc1)N[C@@H](Cc1ccccc1)C(=O)O	-23	25*	-3	0	4	7
Cc1ccc(C(=O)/C=C/c2cc(Br)cc(Br)c2O)o1	-4	2	-26	34*	3	31*
CCOc1cc(/C=N/Nc2nc(-c3cccs3)c(NC(C)=O)s2)ccc1O	5	1	17	-5	12	25*
CCC[C@H]1[C@@H](OC(=O)NCCc2ccccc2)CC[C@@]23CCCN2C(=O)CCC[C@@H]13	/	/	-2	/	/	/
Oc1ccc(-c2nc3ccccc3s2)c(O)c1	-15	4	-12	-3	9	6
Cc1cccc(C(=O)NNC(=O)C23CC4CC(CC(C4)C2)C3)c1O	11	37*	5	31*	5	11
O=C(O)CCCNc1cc(N2CCC3(CC2)OCCO3)c2noc3c2c1C(=O)c1ccccc1-3	/	/	/	/	/	76*
CC(C)(C)OC(=O)NCCCC1=CC2=CC(=O)C(C)(OC(=O)c3ccc(Cl)nc3)C(=O)C2=CO1 (configuration not stated)	/	/	/	/	/	40*
COc1cc(NC(=O)c2ccc(COc3ccccc3Br)o2)cc(OC)c1OC	-14	8	-5	1	13	26*
O=C(COC(=O)/C=C/c1ccc([N+](=O)[O-])cc1)NC1CCCCC1	-4	-5	2	21	2	12
COC(=O)[C@]12C[C@H](CC(=O)NCCC(C)C)C(=O)N(Cc3ccc(Cl)cc3Cl)C1=C[C@H](C(C)(C)C)O[C@@H]2C	/	/	-9	/	/	/
SMILES	HTRA1 inhibitor	PAFAH1B2 FP inh	ABHD4 inh	PAFAH2 FP inh	PAFAH1B3 FP inh	pPAFAH inh
CCOC(=O)c1ccc(NC(=S)N2CCCC(C(=O)N3CCCC3)C2)cc1 (configuration not stated)	-4	0	7	1	-1	32*
CC1CCN(C(=O)C2CCCN(C(=O)c3ccc4c(c3)NC(=O)CS4)C2)CC1 (configuration not stated)	/	/	-5	/	/	/
Cc1cc2[nH]c(=O)c(=O)[nH]c2cc1S(=O)(=O)NC1CCC(C)CC1 (configuration not stated)	2	26*	0	-3	-1	0
Cc1nn(-c2ccccc2)c2c1C(c1cccs1)C(C#N)=C(N)O2 (configuration not stated)	9	6	/	6	8	8
CCOC(=O)[C@@]12CN(C(=O)OC(C)(C)C)CC=C1N(Cc1ccc(OC)cc1)C(=O)[C@H]2CC(=O)NCC1CCCCC1	/	/	10	/	/	/
FC(F)(F)c1ccc(Cn2ccc3ccc(-c4ccc5ccn(Cc6ccccc6)c5c4)cc32)cc1	/	/	17	/	/	/
Nc1ccc(S(=O)(=O)N2CCc3ccccc32)cc1	-3	7	-4	2	2	9
O=C(CSc1nnc(CCc2ccccc2)n1-c1ccc(Cl)cc1)NCc1ccccc1	-19	9	-12	5	5	35*
CCC(=O)NCCn1c(C)cc2ccccc21	8	1	/	1	0	2
O=C(CSc1nccc(=O)[nH]1)Nc1cccc(S(=O)(=O)N2CCOCC2)c1	1	2	-5	2	8	30*
C=CCOC(=O)N[C@H](c1cccc(OC)c1)[C@H](C)/C=C/CC(=O)OC	/	/	-3	/	/	/
CCCCC/C=C\C/C=C\C/C=C\C/C=C\CCCC(=O)O	/	/	/	/	/	47*
CSC[C@@H]1NC(=S)N(c2ccc(C)cc2)C1=O	-50	27*	-3	15	49*	14
CC(C)(C)OC(=O)NCCc1nnc(SCC(=O)c2ccc(Cl)cc2)o1	1	4	2	-2	11	4
O=C(Nc1ccc2c(c1)CCC2)Nc1ccc2c(c1)OCO2	11	2	3	2	7	25*
CC(CCN1CCC(C(O)(c2ccccc2)c2ccccc2)CC1)Oc1cc(F)cc(C#N)c1 (configuration not stated)	/	/	5	/	/	/
Cc1ccc[n+](C2=C([O-])c3ccccc3C(=O)C2=O)c1	/	/	-15	/	/	/
CCC(=O)Nc1sc2c(c1C(N)=O)CCC2	1	9	-10	-4	-6	0
NS(=O)(=O)c1ccc(NC(=O)COC(=O)c2ccc([N+](=O)[O-])s2)cc1	35	12	-7	43*	30*	33*
